Screening data (PubChem)
PAFAH1B3 FP inh: inhibitors of human PAFAH1B3; recombinant PAFAH1B3, FP-rhodamine probe, fluorescence polarization; 340,000 compounds, 0.28% hits; AID 492972; inhibition, % at 3.39 µM; Q15102;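 active means inhibition above the screen-wide average of all tested compounds plus 3 SD, cut at about 25% in these data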;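 further: 0% = enzyme with DMSO only and 100% = wells lacking PAFAH1B3 protein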
Target sequence (Q15102 whole entry, looked up): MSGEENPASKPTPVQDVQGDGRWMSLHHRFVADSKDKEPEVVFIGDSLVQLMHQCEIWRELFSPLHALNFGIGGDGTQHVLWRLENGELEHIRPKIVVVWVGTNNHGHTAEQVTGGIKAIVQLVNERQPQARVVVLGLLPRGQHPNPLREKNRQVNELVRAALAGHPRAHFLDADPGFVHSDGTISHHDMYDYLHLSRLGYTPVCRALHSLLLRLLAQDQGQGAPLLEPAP
PAFAH2 FP inh: inhibitors of human PAFAH2; Q99487; recombinant PAFAH2, FP-rhodamine activity probe, fluorescence polarization; inhibition, % at 3.39 µM; 340,000 compounds, 0.99% hits; AID 492956;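 active means inhibition above the mean over all tested compounds plus 3 SD, cut at about 30% in these data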;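 further: inhibitors block probe labeling of enzyme so polarization drops; 0% = enzyme with DMSO and 100% = wells lacking PAFAH2 protein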
PAFAH1B2 inh: inhibitors of human PAFAH1B2; recombinant PAFAH1B2, FP-rhodamine activity probe, fluorescence polarization; inhibition, % at 3.39 µM; 340,000 compounds, 1.2% hits;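 active means inhibition above the mean of all tested compounds plus 3 SD, cut at about 24% in these data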;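 further: 0% = enzyme with DMSO and 100% = wells lacking PAFAH1B2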
Target sequence (P68402 whole entry, looked up): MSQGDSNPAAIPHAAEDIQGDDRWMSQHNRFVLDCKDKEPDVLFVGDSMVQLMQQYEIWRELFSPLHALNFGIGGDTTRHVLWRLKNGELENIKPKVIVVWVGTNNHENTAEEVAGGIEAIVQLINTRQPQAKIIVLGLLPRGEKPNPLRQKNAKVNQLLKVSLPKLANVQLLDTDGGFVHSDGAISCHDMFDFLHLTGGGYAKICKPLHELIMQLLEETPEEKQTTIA
pPAFAH FP inh: inhibitors of human plasma PAF acetylhydrolase (pPAFAH); Q13093; recombinant pPAFAH, FP-rhodamine probe fluorescence polarization; inhibition, % at 3.39 µM; 330,000 compounds, 1.5% hits; AID 463082;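 active means inhibition above the mean inhibition across the screen plus 3 SD, cut at about 25% in these data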;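 further: inhibitors block binding of the rhodamine activity-based probe so polarization drops; 0% = enzyme with DMSO and 100% = wells lacking pPAFAH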
ASAP1 GAP inh: ASAP1 ArfGAP inhibition; Q9ULH1; ASAP1-stimulated ARF1 GTP hydrolysis, GDP FP detection; inhibition, % at 16.5 µM; 360,000 compounds, 0.19% hits; in the data active means inhibition above about 25%;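 further: 0% = vehicle with enzyme and substrate and 100% = no enzyme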
ARFGAP1 inhibitor: rat ARFGAP1 inhibition | Arfgap1-stimulated ARF1 GTP hydrolysis, GDP FP detection | 360,000 compounds, 0.26% hits | inhibition, % at 16.5 µM | AID 651572;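 active means inhibition above a per-plate limit, mean inhibition of low control wells plus 3 SD, cut at about 25% in these data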;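 further: 0% = DMSO wells with enzyme and 100% = wells lacking Arfgap1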
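Repeats: one replicate per compound; assay system: rat Arfgap1 catalytic domain, aa 1-136; times: enzyme reaction 120 min at 25 °C after 20 min preincubation; detection: FP of antibody-bound GDP Alexa 633 tracer, ex 620/em 688 nm; benchmarks: high control wells lacking Arfgap1, low control full reaction with DMSO; reagent: human ARF1(Δ1-17)-GTP substrate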
PAFAH2 confirm: PAFAH2 (human) inhibition, confirmed | shares compounds with PAFAH2 FP inh | inhibition, % at 3.39 µM | 2,300 compounds, 65% hits | recombinant PAFAH2, FP-rhodamine activity probe, fluorescence polarization | AID 493030;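 active means mean inhibition over three repeats above a set limit taken from the earlier primary screen, cut at about 30% in these data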;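 further: inhibitor blocks binding of rhodamine activity probe so polarization falls; 0% = enzyme with DMSO and 100% = wells lacking PAFAH2 protein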
The depositor's hits bear a star; . = no result given. A selection: hits, their analogues and other compounds. The true share with any hit is near 2.7%.

SMILES | PAFAH1B3 FP inh | PAFAH2 FP inh | PAFAH1B2 inh | pPAFAH FP inh | ASAP1 GAP inh | ARFGAP1 inhibitor | PAFAH2 confirm
CCCCNC(=O)COC(=O)c1ccccc1F | 0 | 46* | 7 | 12 | -2 | -2 | 40*
CC1=NOC(=O)/C1=C\c1ccc(-c2ccccc2Br)o1 | 20 | 44* | 24 | . | -20 | -19 | 25
Cc1ccc(C(=O)OCC(=O)NC2CC2)cc1S(=O)(=O)N1CCOCC1 | 4 | 51* | -5 | 12 | -3 | 2 | 32*
O=C(CCCNC(=O)/C(=C/c1ccc(Br)cc1)NC(=O)c1ccccc1)OCc1ccccc1 | 0 | -3 | -5 | 6 | 6 | 12 | .
Cc1ccc(NC(=O)COC(=O)/C=C/c2ccccc2)cc1S(=O)(=O)N1CCOCC1 | -4 | 58* | 1 | -1 | 7 | 1 | 34*
O=C(NN1CCOCC1)c1ccccc1NS(=O)(=O)c1ccc(F)cc1F | 3 | 70* | 3 | 0 | -13 | -2 | 78*
CC1CC1C(=O)OCC(=O)NCc1ccc(Cl)cc1Cl (stereo not drawn) | 4 | 62* | 5 | 6 | 0 | 2 | 53*
CC1CC1C(=O)OCC(=O)NCc1ccc(Cl)cc1 (stereo not drawn) | 1 | 46* | 6 | 7 | 7 | -1 | 23
CCOC(=O)N1CCN(C(=O)C[C@H]2C[C@@]3(C(=O)OC)C(=C[C@H](COCc4ccccc4)O[C@@H]3C)N(Cc3ccc4c(c3)OCO4)C2=O)CC1 | . | . | . | . | -1 | 3 | .
COc1ccc(C(=O)OCC(=O)NC(C)CCc2ccccc2)c(OC)c1 (stereo not drawn) | 12 | 49* | 12 | 2 | -3 | 18 | 22
O=C(COC(=O)c1ccccc1F)NC1CCCC1 | 4 | 64* | 3 | 16 | -12 | -15 | 60*
CCCS(=O)(=O)c1c(S(=O)(=O)CCC)c2ccc(C(N)=O)cn2c1C(=O)c1ccccc1 | 3 | 34* | -4 | . | 0 | 1 | 24
CC(C)C[C@H](NC(=O)c1ccc(Cl)cc1Cl)C(=O)N1CCC[C@H]1C(=O)NCc1ccccc1 | . | . | . | . | 14 | -2 | .
CC(=O)c1c(C)[nH]c(C(=O)OCC(=O)Nc2cccc(S(=O)(=O)N(C)C)c2)c1C | 9 | 31* | 11 | -5 | -1 | 12 | 31*
C=CC(=O)NC1CCCCN(C)C1=O (stereo not drawn) | . | . | . | . | -5 | -5 | .
COC(=O)C1=C(C)N(Cc2ccccc2C(F)(F)F)C(=NCc2ccccc2C(F)(F)F)NC1c1ccc(C(F)(F)F)cc1 (stereo not drawn) | . | . | . | . | -4 | -3 | .
Cc1ccc(/C=C/C(=O)OCC(=O)NCc2cccs2)o1 | 5 | 68* | 2 | 9 | 6 | -14 | 53*
COc1cc(NC(=O)[C@@H]2O[C@H](CO)[C@@H](O)[C@H]2O)cc(OC)c1OC | . | . | . | . | -1 | -10 | .
CC1=NN(c2ccccc2)C(=O)/C1=C\c1ccc(Br)s1 | 13 | 33* | 6 | 4 | -6 | 1 | 11
NC(=O)[C@@H]1CCCN1C(=O)[C@@H](Cc1ccccc1)NC(=O)[C@H]1O[C@@H](n2ccc(=O)[nH]c2=O)[C@H](O)[C@@H]1O | . | . | . | . | 3 | 1 | .
CCOC(=O)C/C(C)=N/NC(=O)CNc1cccc(Cl)c1C | -1 | 72* | 3 | -2 | 9 | -3 | 63*
Cc1ccc(NC(=O)NNC(=O)CSC2CCc3ccccc32)c(C)c1 (stereo not drawn) | . | . | . | . | 7 | 1 | .
O=C(COC(=O)c1cccs1)NC1CCCCC1 | 3 | 76* | 5 | 12 | 9 | 8 | 85*
O=C1Nc2ccc(F)cc2C12Nc1ccccc1-c1nnc(SCc3ccccc3F)nc1O2 (stereo not drawn) | 6 | 35* | 9 | 5 | 5 | -6 | 15
O=C(N[C@@H](Cc1cccnc1)C(=O)N1CCC[C@H]1C(=O)NC1CCCC1)C1CC1 | . | . | . | . | 2 | -11 | .
CC(NC(=O)COC(=O)c1cccs1)c1ccccc1 (stereo not drawn) | 10 | 60* | 3 | 1 | -3 | 6 | 47*
C[C@@H]1CN([C@@H](C)CO)C(=O)CCCn2cc(nn2)CO[C@H]1CN(C)C(=O)Nc1cccc(C(F)(F)F)c1 | . | . | . | . | 5 | -8 | .
